Shown are actives, neighbours in structure and some others; about 1.6% of the full set was active somewhere.
RAD54 branch = blocks human RAD54 Holliday junction branch migration; inhibition, % at 10.4 µM; 360,000 tested, 0.14% active; FAM/BHQ fluorescence; Q92698;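 active = mean normalized replicate activity at least 40 and at least half of replicates scoring 40 or more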;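 also: 0% = median of neutral control wells and 100% = median of positive control wells; inhibitors cause a drop in the FAM fluorescence signal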
S100A4 MyoIIA = S100A4-myosin IIA interaction inhibition | P26447 | S100A4/TAMRA-MyoIIA peptide fluorescence polarization | inhibition, % at 10.7 µM | 360,000 tested, 0.14% active;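 active = mean inhibition of at least 70% across replicates, with every replicate also reaching that level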
Target sequence (P26447 whole entry, looked up): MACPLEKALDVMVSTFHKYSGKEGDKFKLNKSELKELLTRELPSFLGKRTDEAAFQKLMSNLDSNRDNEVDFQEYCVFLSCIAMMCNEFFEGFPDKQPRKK
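incubation = readout 5 min after mixing, signal stable up to 60 min | system = S100A4 monomer protein | buffer or medium = HEPES pH 7.2 with CaCl2, KCl, NaCl, DTT, Triton | benchmarks = neutral control DMSO, positive control TFP | also added = fluorescent myosin IIA peptide, 5 nM | compound dosing = one concentration per compound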
SR-BI HDL uptake = blocks mouse SR-BI lipid uptake from DiI-HDL | Q61009 | ldlA[mSR-BI] CHO cells, DiI-HDL uptake fluorescence, 3 h | inhibition, % at 12.5 µM | 320,000 tested, 0.96% active | AID 488896;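 active = mean replicate inhibition of at least 70% and a set share of replicates each scoring 70 or more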;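 also: 0% = median of neutral control wells and 100% = median of positive control wells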
Target sequence (Q61009 whole entry, looked up): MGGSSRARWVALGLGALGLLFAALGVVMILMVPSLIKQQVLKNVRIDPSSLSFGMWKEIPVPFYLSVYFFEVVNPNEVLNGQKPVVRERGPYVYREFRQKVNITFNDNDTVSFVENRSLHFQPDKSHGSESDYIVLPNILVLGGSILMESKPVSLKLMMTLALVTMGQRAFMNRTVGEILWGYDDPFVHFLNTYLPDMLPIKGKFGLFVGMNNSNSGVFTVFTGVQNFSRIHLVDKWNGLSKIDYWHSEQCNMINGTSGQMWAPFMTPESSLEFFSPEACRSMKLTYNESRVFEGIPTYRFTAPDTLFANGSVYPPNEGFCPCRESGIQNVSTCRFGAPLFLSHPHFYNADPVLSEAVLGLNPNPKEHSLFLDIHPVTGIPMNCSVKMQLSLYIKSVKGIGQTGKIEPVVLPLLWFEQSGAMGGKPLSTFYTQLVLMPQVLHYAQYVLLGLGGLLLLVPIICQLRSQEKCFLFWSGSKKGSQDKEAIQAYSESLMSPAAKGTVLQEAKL
dFosB activator = enhances mouse delta FosB homodimer DNA binding | P13346 | purified delta FosB, TAMRA-CDK5 oligo fluorescence polarization; percent of positive-control signal above neutral wells | activation, % at 25 µM | 340,000 tested, 0.99% active | AID 493131;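 active = mean activation above about 17%, with every replicate also reaching it, limit read from the data, passing the limit was not always enough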
SR-BI DiI-HDL act = activators of SR-BI mediated HDL lipid uptake | 320,000 tested, 0.096% active | CHO ldlA[mSR-BI] cells, DiI-HDL uptake fluorescence, 3 h; 100 = double the neutral-control signal | activation, % at 12.5 µM;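 active = mean replicate activation of at least 60% and every replicate at or above 60%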;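 also: 0% = median plate neutral-control signal and 100% = twice that signal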
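System: CHO ldlA[mSR-BI] cells / Medium: HEPES-buffered (25 mM, pH 7.4) F12 plus 0.5% BSA / Probe or stimulus: labelled HDL, 10 µg/mL / Doses: single compound concentration, delivered by pin transfer / Schedule: 3 h, 37 °C / Measured by: DiI fluorescence, bottom read / Measure: cell-associated DiI fluorescence as measure of HDL uptake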
PvdQ inh = blocks Pseudomonas aeruginosa PvdQ acylase activity | inhibition, % at 10 µM | 340,000 tested, 0.063% active | AID 488965 | purified PvdQ acylase, fluorescence plate reader; in the data active = inhibition above about 30%, passing the limit was not always enough;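 also: 0% = vehicle neutral wells and 100% = reference inhibitor wells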
* = called active by the depositor; ? = inconclusive; nt = not tested or not shown.

SMILES	RAD54 branch	S100A4 MyoIIA	SR-BI HDL uptake	dFosB activator	SR-BI DiI-HDL act	PvdQ inh
CC(C)C(NC(=O)C12CC3CC(CC(C3)C1)C2)C(=O)N/N=C/C1=C(N2CCOCC2)C(=C\c2cccc([N+](=O)[O-])c2)/CC1 (centres undefined)	1.5	-0.9	84.8*	-2.1	-84.7	-3.6
Oc1ccc(Cl)cc1/C=C/c1ccc2cccc(O)c2n1	nt	-3.1	74.0*	11.6	-74.0	-12.6
Cc1ccn2c(/C=N/OCc3ccc(F)cc3)c(-c3ccc(Cl)cc3)nc2c1	-0.8	nt	62.7	-7.1	-62.7	-1.0
Cc1cc(=O)oc2ccc(OCC(=O)N3CCc4ccccc43)cc12	-5.6	nt	77.6*	-7.1	-77.6	-14.1
CN1CCN(c2ccc(NC(=S)NC(=O)c3cccc4c(Cl)cccc34)cc2)CC1	-3.9	7.0	14.1	49.1*	-14.1	-3.7
O=C(Nc1ccn(CCCN(CCCn2ccc(NC(=O)OCc3ccccc3)nc2=O)CCc2cc3ccccc3[nH]2)c(=O)n1)OCc1ccccc1	2.5	1.3	13.0	82.7*	-13.0	-4.3
CCC(=O)N(C)C[C@H]1Oc2ncc(Br)cc2C(=O)N([C@@H](C)CO)C[C@H]1C	1.7	-0.5	nt	nt	nt	nt
COc1ccccc1C(=O)Nc1ccc(Oc2nnc(-c3ccc(C)cc3)c3ccccc23)cc1	2.6	nt	83.7*	-8.8	-83.7	-3.3
CC(C)NC(=O)N(C)C[C@@H]1Oc2ncc(C#CCN(C)C)cc2C(=O)N([C@H](C)CO)C[C@@H]1C	-0.2	-2.4	nt	nt	nt	nt
NC(=O)CC(NC(=O)c1ccc(Br)cc1)c1ccc(NCc2ccc(F)c(F)c2)c([N+](=O)[O-])c1 (centres undefined)	4.9	-3.2	-10.4	8.7	10.4	4.9
C[C@@H]1CN([C@@H](C)CO)C(=O)c2cc(NC(=O)NC3CCCCC3)ccc2O[C@@H]1CN(C)Cc1ccc(Oc2ccccc2)cc1	-1.6	1.6	nt	nt	nt	nt
O=C1C(Nc2ccccc2)=C2CCCC=C2N1c1ccccc1	nt	4.7	78.8*	-5.4	-78.8	-14.4
Cc1ccc(NC2=C(NC(=O)c3ccccc3)C(=O)c3ccccc3C2=O)cc1Cl	15.2	nt	79.5*	1.1	-79.5	-13.2
O=C(N/N=C/c1cccc(O)c1)c1cc(-c2ccccc2)nc2ccccc12	3.7	-1.1	56.6	-13.4	-56.6	-18.8
Cc1cc(C(=O)N2CCN(c3ccc([N+](=O)[O-])cc3)CC2)co1	-4.4	6.0	11.8	-0.7	-11.8	10.7
Cc1ccc(S(=O)(=O)N(C)C[C@@H]2Oc3ccc(NS(=O)(=O)c4ccccc4)cc3CC(=O)N([C@@H](C)CO)C[C@@H]2C)cc1	1.2	-3.3	nt	nt	nt	nt
O=S(=O)(c1ccc(Cl)cc1)N1CCCc2ccccc21	-11.8	-12.3	14.8	-2.5	-14.8	-4.2
Cc1cc(C)c(C(=O)COC(=O)c2cc([N+](=O)[O-])ccc2N2CCOCC2)cc1C	-1.1	0.4	78.9*	-5.4	-78.9	-8.2
CCN(CC)S(=O)(=O)c1ccc(NC(=O)Cn2c(=O)oc3ccccc32)cc1	-7.9	nt	17.4	4.1	-17.4	-9.4
O=C(Nc1cc2c3c(c1)CC(=O)N3CCC2)c1ccc(Cl)cc1	-8.2	5.6	78.7*	-3.9	-78.7	-4.3
CCc1ccc(/C(C)=N/Nc2cc(Cl)nc(C)n2)cc1	10.8	nt	78.6*	-2.5	-78.6	-4.5
COc1cccc(-c2nc(NCc3ccccc3)c3ccccc3n2)c1O	2.0	1.7	61.1	-6.5	-61.1	-10.1
COc1ccc(/C=N/NC(=O)c2nc(-c3ccccc3)cc(-c3ccccc3)n2)cc1OC	nt	nt	66.9	4.0	-66.9	-4.5
COc1ccc(C(=O)Nc2ccc(NC(=O)c3ccccc3OC)nc2)cc1	11.4	-1.3	79.5*	-11.5	-79.5	15.2
COc1ccc2oc(=N)c(C(=O)Nc3ccccc3Cl)cc2c1	-13.6	3.2	71.8*	0.3	-71.8	-14.9
SMILES	RAD54 branch	S100A4 MyoIIA	SR-BI HDL uptake	dFosB activator	SR-BI DiI-HDL act	PvdQ inh
O=C(Nc1ccc(Oc2cccnc2)cc1)C1CCCCN1Cc1ccc(CO)o1 (centres undefined)	21.0	-18.5	2.8	4.3	-2.8	13.2
CC(C)NC(=O)N1[C@H](CO)[C@@H]2c3ccccc3N(C(=O)c3ccc(F)cc3)C[C@@H]21	-0.5	nt	nt	nt	nt	nt
COc1ccc(CN2CCN(C(=O)c3ccc(S(=O)(=O)N4CCCCCC4)cc3)CC2)cc1F	-6.4	-0.2	48.8	-6.4	-48.8	-12.1
Cc1cc(O)c(-c2cc(C(=O)Nc3sc4c(c3C(=O)NCc3ccco3)CCC4)[nH]n2)cc1C	nt	6.7	nt	-10.0	nt	-12.8
COc1cc2[nH]c(=O)n(CCCC(=O)N3CC=C(c4ccccc4)CC3)c(=O)c2cc1OC	3.0	nt	10.3	-17.8	-10.3	-2.7
O=C(CN1C(=O)/C(=C/c2ccccc2)SC1=S)NNC(=O)c1ccccc1O	nt	6.8	3.8	?	-3.8	-11.3
O=C(NC1CCCC1)N1CCCCN2[C@@H](CO)[C@@H](c3ccc(-c4cccnc4)cc3)[C@@H]2C1	13.2	97.7*	nt	nt	nt	nt
COC(=O)N/N=C/c1cc(N=Nc2ccccc2Cl)ccc1O	1.4	-0.3	14.0	3.1	-14.0	-4.4
N#CC(c1cccc(Cl)c1)c1ncc(C(F)(F)F)cc1Cl (centres undefined)	3.4	nt	5.0	2.4	-5.0	51.9*
NS(=O)(=O)c1ccc(NC(=O)c2ccc(CNS(=O)(=O)c3cc(C(F)(F)F)ccc3Cl)cc2)cc1	3.4	-1.0	nt	107.8*	nt	-2.7
CCOc1ccc(C(=O)Nc2ccc3c(c2)C(=O)NC3=O)cc1	8.6	-3.8	0.9	58.7*	-0.9	-14.6
COCC#Cc1cnc2c(c1)C(=O)N([C@@H](C)CO)C[C@H](C)[C@@H](CN(C)C(=O)c1cccc(F)c1)O2	5.4	12.9	nt	nt	nt	nt
O=C(C[C@@H]1CC[C@@H](NC(=O)Cc2cccnc2)[C@H](CO)O1)Nc1ccc(-c2ccccc2)cc1	-5.3	127.1*	nt	nt	nt	nt
Cc1ccc(Nc2nc(N/N=C/c3c[nH]c4ccccc34)nc(N3CCOCC3)n2)cc1	nt	-2.6	110.3*	?	-110.3	-5.3
Cc1ccccc1S(=O)(=O)N1C[C@H](O)COC[C@@H]2O[C@@H](CC(=O)NCc3ccccc3Cl)CC[C@H]21	-3.0	114.5*	nt	nt	nt	nt
COc1cccc(CNC(=O)C[C@@H]2C=C[C@H](NC(=O)C3CCC3)[C@H](CO)O2)c1	1.2	2.0	nt	nt	nt	nt
C[C@@H]1CCCCO[C@H](CN(C)C(=O)Nc2ccc(F)cc2)[C@H](C)CN([C@H](C)CO)C(=O)c2cc(NC(=O)CCC(F)(F)F)ccc2O1	-1.2	-2.1	nt	nt	nt	nt
CCOC(=O)c1sc(NC(=O)c2ccccc2)cc1C	0.8	nt	46.2	-5.1	-46.2	-10.9
O=c1[nH]c2ccc(NCc3ccccc3OCc3ccc(Cl)cc3)cc2[nH]1	13.9	-9.5	71.7*	-2.7	-71.7	-7.8

Assay outcomes as filed in PubChem.
